Data as given in ChEMBL document CHEMBL4265971, “Modified carbazoles destabilize microtubules and kill glioblastoma multiform cells” (Eur J Med Chem, 2018).
Active and inactive are the calls of the source. The rule behind the calls is not given here.

Assays:
T98G [1] = experiment: Cytotoxicity against human T98G cells after 72 hrs by WST-1 assay; assay type: functional, cell-based
Outline: (§1)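 Viability read with WST-1 72 h after treatment with increasing concentrations; DMSO vehicle 0.1% final. T98G and HepG2 grown in DMEM/10% FBS/pen-strep at 37 °C, 5% CO2. Patient-derived GBM cells (WHO grade IV; proneural, classical, mesenchymal) grown in NeuroCult NSA with B-27, 20 ng/mL EGF and 20 ng/mL FGF2. EC50 from curve fit, reported only when extrapolable. Mean of ≥3 independent experiments in triplicate.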

T98G [2] = experiment: Cytotoxicity against human T98G cells assessed as cell killing at 3 uM after 72 hrs by WST-1 assay relative to control; assay type: functional
Outline: (§2)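 Maximal killing is the largest % loss of viability against 0.1% DMSO vehicle, read by WST-1 72 h after treatment, at the stated concentration. T98G/HepG2 grown in DMEM/10% FBS; patient-derived GBM grown in NeuroCult NSA with B-27, EGF and FGF2 (20 ng/mL each). Mean ± SEM of ≥3 independent experiments in triplicate.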

T98G [3] = experiment: Cytotoxicity against human T98G cells assessed as cell killing at 100 nM after 72 hrs by WST-1 assay relative to control; assay type: functional
Outline: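 T98G human GBM cells (ATCC, STR-authenticated, under 6 months in culture) grown in DMEM with 10% FBS and penicillin/streptomycin, 37 °C, 5% CO2. Exposed to increasing compound concentrations in DMSO (0.1% final) for 72 h, then WST-1 viability read. Maximal killing is the largest % viability reduction versus vehicle over the concentrations tested. Mean of ≥3 independent experiments in triplicate.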

T98G [4] = experiment: Cytotoxicity against human T98G cells assessed as cell killing at 10 uM after 72 hrs by WST-1 assay relative to control; assay type: functional; outline: as §2
GBM [5] = experiment: Cytotoxicity against patient-derived proneural GBM cells after 72 hrs by WST-1 assay; assay type: functional, cell-based; conditions: Homo sapiens; outline: as §1
GBM [6] = experiment: Cytotoxicity against patient-derived proneural GBM cells assessed as cell killing at 1 uM after 72 hrs by WST-1 assay relative to control; assay type: functional, Homo sapiens; outline: as §2
GBM [7] = experiment: Cytotoxicity against patient-derived classical GBM cells after 72 hrs by WST-1 assay; assay type: functional, cell-based; conditions: Homo sapiens; outline: as §1
GBM [8] = experiment: Cytotoxicity against patient-derived classical GBM cells assessed as cell killing at 3 uM after 72 hrs by WST-1 assay relative to control; assay type: functional, Homo sapiens; outline: as §2
GBM [9] = experiment: Cytotoxicity against patient-derived mesenchymal GBM cells after 72 hrs by WST-1 assay; assay type: functional, cell-based; conditions: Homo sapiens; outline: as §1
GBM [10] = experiment: Cytotoxicity against patient-derived mesenchymal GBM cells assessed as cell killing at 3 uM after 72 hrs by WST-1 assay relative to control; assay type: functional, Homo sapiens; outline: as §2
HepG2 [11] = experiment: Cytotoxicity against human HepG2 cells after 72 hrs by WST-1 assay; assay type: functional, cell-based; conditions: HepG2, 72 h; outline: as §1
HepG2 [12] = experiment: Cytotoxicity against human HepG2 cells assessed as cell killing at 10 uM after 72 hrs by WST-1 assay relative to control; assay type: functional; outline: as §2
SF-295 = experiment: Cytotoxicity against human SF295 cells after 48 hrs by sulforhodamine B assay; assay type: functional, cell-based
SF-539 = experiment: Cytotoxicity against human SF539 cells after 48 hrs by sulforhodamine B assay; assay type: functional, cell-based
COLO 205 = experiment: Cytotoxicity against human COLO205 cells after 48 hrs by sulforhodamine B assay; assay type: functional, cell-based
HT-29 = experiment: Cytotoxicity against human HT-29 cells after 48 hrs by sulforhodamine B assay; assay type: functional, cell-based
HCC 2998 = experiment: Cytotoxicity against human HCC2998 cells after 48 hrs by sulforhodamine B assay; assay type: functional, cell-based
Bos taurus [13] = species on record: Bos taurus; experiment: Inhibition of [3H]colchicine binding to bovine brain tubulin at 5 uM after 1 hr liquid scintillation counting assay relative to control
[14] = Inhibition of bovine brain t in presence of 0.4 mM GTP; set-up: species or system Bos taurus
[15] = Induction of bovine brain microtubule destabilization assessed as increase in free tubulin levels after 15 mins by Coomassie G-250 staining-based polyacrylamide gel electrophoresis method; set-up: species or system Bos taurus
Outline: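 Bovine brain tubulin purified, polymerized into MTs and sheared. Sheared MTs incubated with compound at 37 °C for 15 min, then centrifuged 10 min at 42,000 rpm at 37 °C. Supernatant (free tubulin) and pellet (MT) run on polyacrylamide gels. EC50 from representative experiments repeated three times.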

T98G [16] = experiment: Cytotoxicity against human T98G cells assessed as cell killing at 1 uM after 72 hrs by WST-1 assay relative to control; assay type: functional; outline: as §2
GBM [17] = experiment: Cytotoxicity against patient-derived proneural GBM cells assessed as cell killing at 5.6 uM after 72 hrs by WST-1 assay relative to control; assay type: functional, Homo sapiens
Outline: (§3)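 Patient-derived GBM cells come from freshly resected WHO grade IV tumours. They are subtyped proneural, classical or mesenchymal and kept in NeuroCult NSA medium with B-27, 20 ng/mL EGF and 20 ng/mL FGF2. Cells were treated with increasing compound concentrations (DMSO 0.1% final). Viability was read by WST-1 after 72 h. Maximal killing is the largest % reduction versus vehicle. Mean of ≥3 independent experiments in triplicate.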

GBM [18] = experiment: Cytotoxicity against patient-derived classical GBM cells assessed as cell killing at 5.6 uM after 72 hrs by WST-1 assay relative to control; assay type: functional, Homo sapiens; outline: as §3
GBM [19] = experiment: Cytotoxicity against patient-derived mesenchymal GBM cells assessed as cell killing at 10 uM after 72 hrs by WST-1 assay relative to control; assay type: functional, Homo sapiens; outline: as §3
HepG2 [20] = experiment: Cytotoxicity against human HepG2 cells assessed as cell killing at 5.6 uM after 72 hrs by WST-1 assay relative to control; assay type: functional; outline: as §2
GBM [21] = experiment: Cytotoxicity against patient-derived mesenchymal GBM cells assessed as cell killing at 1 uM after 72 hrs by WST-1 assay relative to control; assay type: functional, Homo sapiens; outline: as §2
GBM [22] = experiment: Cytotoxicity against patient-derived classical GBM cells assessed as cell killing at 1 uM after 72 hrs by WST-1 assay relative to control; assay type: functional, Homo sapiens; outline: as §2
HepG2 [23] = experiment: Cytotoxicity against human HepG2 cells assessed as cell killing at 0.6 uM after 72 hrs by WST-1 assay relative to control; assay type: functional; outline: as §2
Bos taurus [24] = species on record: Bos taurus; experiment: Inhibition of [3H]colchicine binding to bovine brain tubulin at 1 uM after 1 hr liquid scintillation counting assay relative to control

CCn1c2ccccc2c2cc(C(=O)c3ccc(C)cc3)ccc21
EC50 (T98G [1]): 993 nM
%max (T98G [2]): 83.6%

CCn1c2ccccc2c2cc(C(=O)c3cccc4c3NCCC4)ccc21
EC50 (T98G [1]): > 10000 nM
%max (T98G [3]): -18%

CCn1c2ccccc2c2cc(C(=O)N3CCN(C)CC3)ccc21
EC50 (T98G [1]): > 10000 nM
%max (T98G [4]): 13.2%

CCCn1c2ccccc2c2cc(C(=O)c3ccc(C)c4ccccc34)ccc21
EC50 (T98G [1]): > 10000 nM
%max (T98G [4]): 16.3%

CCn1c2ccccc2c2cc(C(=O)c3cccc4ccccc34)ccc21
EC50 (T98G [1]): 1700 nM
%max (T98G [4]): 72%

Cc1ccc(C(=O)c2ccc3c(c2)c2ccccc2n3CC(F)(F)F)c2ccccc12
EC50 (T98G [1]): 5600 nM
%max (T98G [4]): 35.6%

CCn1c2ccccc2c2cc(C(=O)c3ccc(Cl)cc3)ccc21
EC50 (T98G [1]): 1500 nM
%max (T98G [4]): 71.1%

CCn1c2ccc(C(=O)c3ccc(C)c4ccccc34)cc2c2ccc(OC)cc21
EC50 (T98G [1]): 2600 nM
%max (T98G [4]): 71.6%

CCn1c2ccccc2c2cc(C(O)c3ccc(C)c4ccccc34)ccc21 (centres undefined)
EC50 (T98G [1]): 560 nM
%max (T98G [2]): 72.8%
EC50 (GBM [5]): 630 nM
%max (GBM [6]): 44%
EC50 (GBM [7]): 633 nM
%max (GBM [8]): 56%
EC50 (GBM [9]): 386 nM
%max (GBM [10]): 50.6%
EC50 (HepG2 [11]): 101 nM
%max (HepG2 [12]): 30.8%
Activity (SF-295): Active
Activity (SF-539): Active
Activity (COLO 205): Active
Activity (HT-29): Active
Activity (HCC 2998): Active
inhibition (Bos taurus [13]): 70%
IC50 [14]: 1600 nM
EC50 [15]: 6.4 µM

Cc1ccc(C(=O)n2c3ccccc3c3ccccc32)c2ccccc12
EC50 (T98G [1]): 957 nM
%max (T98G [4]): 89.1%

CCn1c2ccccc2c2cc(C(=O)Cc3ccccc3)ccc21
EC50 (T98G [1]): > 10000 nM
%max (T98G [4]): 14%

CCn1c2ccccc2c2cc(C(=O)N3CCCc4ccccc43)ccc21
EC50 (T98G [1]): 757 nM
%max (T98G [16]): 89%
EC50 (GBM [5]): 613 nM
%max (GBM [17]): 98.9%
EC50 (GBM [7]): 846 nM
%max (GBM [18]): 98.6%
EC50 (GBM [9]): 1820 nM
%max (GBM [19]): 97.2%
%max (HepG2 [20]): 8.3%
inhibition (Bos taurus [13]): 41%
IC50 [14]: 4400 nM
EC50 [15]: 5.3 µM

CCn1c2ccccc2c2cc(C(=S)c3ccc(C)c4ccccc34)ccc21
EC50 (T98G [1]): > 10000 nM
%max (T98G [2]): -17%

CCn1c2c(c3ccccc31)CN(C(=O)c1ccc(C)c3ccccc13)CC2
EC50 (T98G [1]): > 10000 nM
%max (T98G [2]): 45.1%

CCn1c2ccccc2c2cc(C(=O)c3cccc4cccnc34)ccc21
EC50 (T98G [1]): 8800 nM
%max (T98G [4]): 60%

CCn1c2ccccc2c2cc(C(=O)c3ccc(F)cc3)ccc21
EC50 (T98G [1]): 8000 nM
%max (T98G [4]): 54.8%

CCn1c2ccccc2c2cc(C(=O)c3ccc(C)c4ccccc34)ccc21
EC50 (T98G [1]): 87 nM
%max (T98G [4]): 45.3%
EC50 (GBM [5]): 542 nM
EC50 (GBM [7]): 698 nM
%max (GBM [8]): 47.9%
EC50 (GBM [9]): 268 nM
%max (GBM [21]): 64.3%
EC50 (HepG2 [11]): 1690 nM
%max (HepG2 [20]): 25%
Activity (SF-295): Active
Activity (SF-539): Active
Activity (COLO 205): Active
Activity (HT-29): Active
Activity (HCC 2998): Active
inhibition (Bos taurus [13]): 53%
IC50 [14]: 1400 nM
EC50 [15]: 2.1 µM

CCn1c2ccccc2c2cc(C(=O)c3cccc4ncccc34)ccc21
EC50 (T98G [1]): 184 nM
%max (T98G [16]): 74.4%
EC50 (GBM [5]): 316 nM
%max (GBM [6]): 44.8%
EC50 (GBM [7]): 407 nM
%max (GBM [22]): 53.9%
EC50 (GBM [9]): 335 nM
%max (GBM [21]): 58.9%
EC50 (HepG2 [11]): 66 nM
%max (HepG2 [23]): 28.6%
Activity (SF-295): Active
Activity (SF-539): Active
Activity (COLO 205): Active
Activity (HT-29): Active
Activity (HCC 2998): Active
inhibition (Bos taurus [13]): 91%
inhibition (Bos taurus [24]): 61%
IC50 [14]: 890 nM
EC50 [15]: 3.4 µM
